Tests used:
Cytochrome P450 2B6 = target: T1, Cytochrome P450 2B6 (Homo sapiens, UniProt P20813); assay: Inhibition of human CYP2B6; type: ADME
T1 sequence (P20813 whole entry): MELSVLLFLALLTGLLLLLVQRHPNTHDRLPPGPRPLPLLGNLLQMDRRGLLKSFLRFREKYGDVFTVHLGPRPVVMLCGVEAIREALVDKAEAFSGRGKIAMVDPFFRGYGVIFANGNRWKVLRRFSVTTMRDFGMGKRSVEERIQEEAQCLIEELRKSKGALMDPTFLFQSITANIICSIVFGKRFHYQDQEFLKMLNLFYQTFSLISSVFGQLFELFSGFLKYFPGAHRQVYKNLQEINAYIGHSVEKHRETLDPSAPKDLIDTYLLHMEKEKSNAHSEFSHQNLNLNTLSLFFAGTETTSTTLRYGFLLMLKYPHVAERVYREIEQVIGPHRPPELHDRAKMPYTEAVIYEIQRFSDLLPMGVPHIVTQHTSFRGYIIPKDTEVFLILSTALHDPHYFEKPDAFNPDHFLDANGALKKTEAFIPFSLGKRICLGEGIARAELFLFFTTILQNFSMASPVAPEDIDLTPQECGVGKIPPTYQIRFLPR

[1] = Drug metabolism in dog hepatocytes assessed per 10^6 cells; type: ADME, cell-based, Canis lupus familiaris, Hepatocyte
Outline: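 Metabolic rate in mouse, rat, dog, monkey and human hepatocyte incubations, expressed as pmol/min/10^6 cells.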

Question: Which IC50 (Cytochrome P450 2B6) does the source give for `CCS(=O)(=O)N[C@@H]1C[C@]2(C)O[C@]1(C)[C@@H]1C(=O)N(c3ccc(C#N)c(C(F)(F)F)c3)C(=O)[C@@H]12` here?
Answer: Its IC50 is > 40 µM.

Question: What about the Drug metabolism [1] of the same molecule?
Answer: The Drug metabolism was 3 pmol/min.
